Source: ChEMBL document CHEMBL1123024, “5,6-Diaryl-2,3-dihydroimidazo[2,1-b]thiazoles: a new class of immunoregulatory antiinflammatory agents” (1985)

Assays:
[1] = system: Rattus norvegicus; test: Percent change in nonimmune L16 inflammatory lesions in rat adjuvant-induced arthritis at 50 mg/kg; assay type: functional
In short: (§1)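 Male Wistar rats received 0.75 mg M. butyricum in paraffin oil intradermally into the left hindpaw. Compounds were given daily po in 0.5% tragacanth from the injection day for 17 days, skipping days 4, 5, 11 and 12. Leg volumes were read by mercury displacement: left leg on day 3, both legs on day 16. Eight treated rats vs 16 vehicle controls; Student's t test. ED25 is the dose giving a 25% volume decrease, from at least three doses, with 95% limits by Fieller's theorem.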

[2] = system: Rattus norvegicus; test: Change in 7S hemagglutinination titers in adjuvant-induced arthritic rats at 50 mg/kg.; assay type: functional
[3] = system: Rattus norvegicus; test: Compound was tested by carrageenan -induced paw edema for percent change in paw volume of control sham operated rats at 50 mg/kg.; assay type: functional
In short: (§2)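 Normal, adrenalectomized or sham-operated Lewis rats were dosed po in 0.5% tragacanth, hydrated. 1 h later paw volume was read, then […] of 1% carrageenan in 0.9% saline was injected into the right hindpaw plantar surface. Volume was re-read at 3 h. Percent change, treated vs control; Student's t test.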

[4] = system: Mus musculus; test: Change in paw edema in oxazolone -induced arthritic mice at 50 mg/kg.
[5] = organism: Rattus norvegicus; test: Inhibition of primary nonimmune, L3 inflammatory lesions was measured; assay type: functional; in short: as §1
[6] = organism: Rattus norvegicus; test: Inhibition of immune, R16 inflammatory lesions was measured; assay type: functional; in short: as §1
[7] = organism: Mus musculus; test: Immunoregulatory activity against mouse contact sensitivity was evaluated as percent change; assay type: functional
In short: (§3)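 Male C57B1/6 mice were sensitized with 0.1 mL of 5% oxazolone in absolute ethanol on the clipped abdomen. At 45 h the left hind leg was challenged with 5% oxazolone. Compound was given po in 0.5% tragacanth. Edema was read plethysmographically 24 h later as left minus right leg volume. Six mice vs eight controls; Student's t test.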

[8] = system: Mus musculus; test: Change in paw edema in methotrexate-suppressed oxazolone -induced contact sensitivity in mice at 50 mg/kg.; assay type: functional
[9] = system: Rattus norvegicus; test: Percent change in immune R16 inflammatory lesions in rat adjuvant-induced arthritis at 50 mg/kg; assay type: functional; in short: as §1
[10] = system: Rattus norvegicus; test: Percent change in nonimmune L3 inflammatory lesions in rat adjuvant-induced arthritis at 50 mg/kg; assay type: functional; in short: as §1
[11] = system: Rattus norvegicus; test: Change in 19S hemagglutinination titers in adjuvant-induced arthritic rats at 50 mg/kg.; assay type: functional
[12] = organism: Rattus norvegicus; test: Inhibition of secondary nonimmune, L16 inflammatory lesions was measured; assay type: functional; in short: as §1
[13] = system: Rattus norvegicus; test: Compound was tested by carrageenan -induced paw edema for percent change in paw volume of control in adrenalectomized operated rats at 50 mg/kg.; assay type: functional; in short: as §2
[14] = organism: Rattus norvegicus; test: animal or person
[15] = organism: Rattus norvegicus; test: animal or person; remark: listed apart in the source
[16] = organism: Rattus norvegicus; test: animal or person; remark: listed apart in the source
[17] = system: Rattus norvegicus; test: The compound was tested for percent change in nonimmune L3 inflammatory lesions in rat adjuvant-induced arthritis at 50 mg/kg; assay type: functional; in short: as §1
[18] = system: Rattus norvegicus; test: The compound was tested for percent change in nonimmune L16 inflammatory lesions in rat adjuvant-induced arthritis at 50 mg/kg; assay type: functional; in short: as §1
[19] = organism: Mus musculus; test: Immunoregulatory activity against oxazolone induced mouse contact sensitivity was evaluated as percent change; assay type: functional; in short: as §3
[20] = system: Rattus norvegicus; test: The compound was tested for percent change in immune R16 inflammatory lesions in rat adjuvant-induced arthritis at 50 mg/kg; the % change was Not Significant; assay type: functional; in short: as §1
[21] = system: Rattus norvegicus; test: The compound was tested for percent change in nonimmune L3 inflammatory lesions in rat adjuvant-induced arthritis at 50 mg/kg; the % change was not statistically significant; assay type: functional; in short: as §1
[22] = system: Rattus norvegicus; test: The compound was tested for percent change in immune R16 inflammatory lesions in rat adjuvant-induced arthritis at 50 mg/kg; the % change was not statistically significant; assay type: functional; in short: as §1
[23] = organism: Mus musculus; test: Immunoregulatory activity against oxazolone induced mouse contact sensitivity was evaluated as percent change; the % change was not statistically significant; assay type: functional, organism-based; in short: as §3
[24] = system: Rattus norvegicus; test: The compound was tested for percent change in nonimmune L3 inflammatory lesions in rat adjuvant-induced arthritis at 50 mg/kg; the %change is Not statistically significant; assay type: functional; in short: as §1
[25] = system: Rattus norvegicus; test: The compound was tested for percent change in immune R16 inflammatory lesions in rat adjuvant-induced arthritis at 50 mg/kg; the %change is Not statistically significant; assay type: functional; in short: as §1
[26] = system: Rattus norvegicus; test: The compound was tested for percent change in nonimmune L16 inflammatory lesions in rat adjuvant-induced arthritis at 50 mg/kg; the %change is Not statistically significant; assay type: functional; in short: as §1
[27] = system: Rattus norvegicus; test: The compound was tested for percent change in immune R16 inflammatory lesions in rat adjuvant-induced arthritis at 50 mg/kg; assay type: functional; in short: as §1
[28] = system: Mus musculus; test: Immunoregulatory activity against oxazolone induced mouse contact sensitivity was evaluated as percent change at a dose of 10 mg/kg; assay type: functional; in short: as §3
[29] = organism: Rattus norvegicus; test: Inhibition of immune R16 inflammatory lesions was measured.; activity value ranges from 0.17 - 1.73; assay type: functional; in short: as §1
[30] = organism: Rattus norvegicus; test: Inhibition of secondary nonimmune L16 inflammatory lesions was measured; activity value ranges from 0.19 - 0.79; assay type: functional; in short: as §1
[31] = system: Rattus norvegicus; test: Compound was tested by carrageenan -induced paw edema for percent change in paw volume of control sham operated rats; assay type: functional; in short: as §2
[32] = system: Mus musculus; test: Change in paw edema in oxazolone -induced arthritic mice at 5 mg/kg
[33] = system: Rattus norvegicus; test: Compound was tested by carrageenan -induced paw edema for percent change in paw volume on treated vs. control adrenalectomized rats; assay type: functional; in short: as §2
[34] = system: Mus musculus; test: Change in paw edema in methotrexate-suppressed oxazolone -induced contact sensitivity in mice at 5 mg/kg; % change was not statistically significant; assay type: functional
[35] = organism: Rattus norvegicus; test: Inhibition of primary nonimmune L3 inflammatory lesions was measured.; assay type: functional; in short: as §1

COc1ccc(-c2nc3n(c2-c2ccc(OC)cc2)CCS3)cc1
Change [1]: -34% | Change [2]: -3.7% | Change [3]: -63% | Change [4]: 211% | ED25 [5]: 32.9 mg/kg | ED25 [6]: 24.4 mg/kg | Change [7]: 211% | Change [8]: 156% | Change [9]: -21% | Change [10]: -24% | Change [11]: 1.2% | ED25 [12]: 18.7 mg/kg | Change [13]: -58%

c1ccc([C@H]2CN3CCSC3=N2)cc1 [LEVAMISOLE]
ED25 [14]: 127 mg/kg | ED25 [15]: 44.4 mg/kg | ED25 [16]: 73.4 mg/kg

COc1ccc(-c2nc3n(c2-c2ccc(OC)cc2)CCS3(=O)=O)cc1
Change [17]: -11% | Change [18]: -12% | Change [19]: 95% | Change [20]: -7%

COc1ccc(-c2nc3sccn3c2-c2ccc(OC)cc2)cc1
Change [18]: -9% | Change [21]: -6% | Change [22]: 0% | Change [23]: Not significant

COc1cccc(-c2nc3n(c2-c2cccc(OC)c2)CC[S+]3[O-])c1 (centres undefined)
Change [24]: 4% | Change [25]: 7% | Change [19]: 59% | Change [26]: 9%

COc1ccc(-c2nc3n(c2-c2ccc(OC)cc2)CC[S+]3[O-])cc1 (centres undefined)
Change [17]: -24% | Change [18]: -29% | Change [27]: -32% | Change [28]: 76%

COc1ccc(-c2nc(C(F)(F)F)[nH]c2-c2ccc(OC)cc2)cc1 [FLUMIZOLE]
ED25 [29]: 0.78 mg/kg | ED25 [30]: 0.45 mg/kg | Change [31]: -48% | Change [32]: -28% | Change [33]: -47% | Change [34]: 3% | ED25 [35]: 11 mg/kg
